Published values pooled from the literature.
Compare with care: the assays were run in different laboratories.
Organism: Candida albicans
Effect on: microbial growth
Method: broth dilution

N#CC(=C1C=CC(=NOC(=O)c2ccccc2)C=C1)c1ccccc1 — MIC (ATCC10231; 48 h): 256 µg/mL
Nc1nn2c(-c3ccc(Cl)cc3Cl)cc(-c3ccc(OCc4ccccc4)cc3)nc2c1N=Nc1ccc(F)cc1 — MIC (ATCC10231): 62.5 µg/mL
CCON=C1C=CC(=C(C#N)c2ccccc2)C=C1 — MIC (ATCC10231; 48 h): 256 µg/mL
C/C(=N\c1nc(N)nc(/N=C(\C)c2c(O)c3ccccc3oc2=O)n1)c1c(O)c2ccccc2oc1=O — MIC (48 h): 62.5 µg/mL
C[C@@H]1[C@H](O)[C@@H](C)/C=C/C=C/C=C/C=C/C=C/C=C/C=C/[C@H](O[C@@H]2O[C@H](C)[C@@H](O)[C@H](N)[C@@H]2O)C[C@@H]2O[C@](O)(C[C@@H](O)C[C@@H](O)[C@H](O)CC[C@@H](O)C[C@@H](O)CC(=O)O[C@H]1C)C[C@H](O)[C@H]2C(=O)O — MIC (SP3903; 48 h): < 0.25 µM
C[C@@H]1[C@H](O)[C@@H](C)/C=C/C=C/C=C/C=C/C=C/C=C/C=C/[C@H](O[C@@H]2O[C@H](C)[C@@H](O)[C@H](N)[C@@H]2O)C[C@@H]2O[C@](O)(C[C@@H](O)C[C@@H](O)[C@H](O)CC[C@@H](O)C[C@@H](O)CC(=O)O[C@H]1C)C[C@H](O)[C@H]2C(=O)O — MIC (ATCC90028; 48 h): 0.5 µg/mL
C/C(=N\CCNCCNCC/N=C(\C)c1c(O)c2ccccc2oc1=O)c1c(O)c2ccccc2oc1=O — MIC (48 h): 15.6 µg/mL
N=c1sc(C(=O)c2ccc(Nc3cnccn3)cc2)nn1-c1ccc([N+](=O)[O-])cc1 — MIC (ATCC10231): 12.5 µg/mL
Cc1ccc(N=Nc2c(N)nn3c(-c4ccc(C)cc4)cc(-c4ccc(OCc5ccccc5)cc4)nc23)cc1 — MIC (ATCC10231): 31.3 µg/mL
C#CCON=C1C=CC(=C(C#N)c2ccccc2)C=C1 — MIC (ATCC10231; 48 h): 32 µg/mL
CC(=O)N1CCN(c2ccc(OCC3COC(Cn4ccnc4)(c4ccc(Cl)cc4Cl)O3)cc2)CC1 (stereo not shown) — MIC (ATCC10231): 1.95 µg/mL
CC(C)c1ccc(/C=C2\N=C(SCC(=O)O)N(c3ccccc3)C2=O)cc1 — MIC (ATCC10 ATCC10231): 21 µg/mL
C/C(=N\NC(=O)/N=C(\C)c1c(O)c2ccccc2oc1=O)c1c(O)c2ccccc2oc1=O — MIC (48 h): 31.2 µg/mL
CC(=O)N1CCN(c2ccc(OCC3COC(Cn4ccnc4)(c4ccc(Cl)cc4Cl)O3)cc2)CC1 (stereo not shown) — MIC (58288; 48 h): 16 µM
C/C(=N\C(=O)/N=C(\C)c1c(O)c2ccccc2oc1=O)c1c(O)c2ccccc2oc1=O — MIC (48 h): 31.2 µg/mL
CC(=O)C1=NN(c2ccc([N+](=O)[O-])cc2)C(=C(C#N)C(=O)c2ccc(Nc3cnccn3)cc2)S1 — MIC (ATCC10231): 6.25 µg/mL
OC(Cn1cncn1)(Cn1cncn1)c1ccc(F)cc1F — MIC (SP3902; 48 h): 8 µM
Cc1ccc(N=Nc2c(N)nn3c(-c4ccc(Cl)cc4Cl)cc(-c4ccc(OCc5ccccc5)cc4)nc23)cc1 — MIC (ATCC10231): 31.3 µg/mL
OC(Cn1cncn1)(Cn1cncn1)c1ccc(F)cc1F — MIC (1; 24 h): 128 µg/mL
N=c1sc(C(=O)c2ccc(Nc3cnccn3)cc2)nn1-c1ccccc1 — MIC (ATCC10231): 100 µg/mL
CC(=O)N1CCN(c2ccc(OCC3COC(Cn4ccnc4)(c4ccc(Cl)cc4Cl)O3)cc2)CC1 (stereo not shown) — MIC (ATCC10231; 48 h): 8 µg/mL
N#CC(C#N)=C1SC(C(=O)c2ccc(Nc3cnccn3)cc2)=NN1c1ccccc1 — MIC (ATCC10231): 100 µg/mL
CCCCCCCCCCCC(=O)ON=C1C=CC(=C(C#N)c2ccccc2)C=C1 — MIC (ATCC10231; 48 h): 512 µg/mL
N#CC(C#N)=C1SC(C(=O)c2ccc(Nc3cnccn3)cc2)=NN1c1ccc([N+](=O)[O-])cc1 — MIC (ATCC10231): 12.5 µg/mL
C/C(=N\C(=N)/N=C(\C)c1c(O)c2ccccc2oc1=O)c1c(O)c2ccccc2oc1=O — MIC (48 h): 31.2 µg/mL
